Results taken from ChEMBL document CHEMBL3297654, “Synthesis, antimicrobial and cytotoxic activities, and structure-activity relationships of gypsogenin derivatives against human cancer cells” (Eur J Med Chem, 2014).
Converted amounts (≈) assume the structure as drawn. The source made the active and inactive calls. The rule behind the calls is not given here.

Key:
HT-29 [1] = assay: Antiproliferative activity against human HT-29 cells after 24 and 72 hrs by MTT assay; format: functional, cell-based
Summary of the method: (§1)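 ATCC human cell lines are kept in RPMI, DMEM or McCoy's 5A with 10–15% heat-inactivated FCS at 37 °C and 5% CO2. They are seeded at 1×10^4–1×10^5 cells/mL in 48-well plates and exposed to 0.5, 10, 20 or 40 µM. Viability is read by MTT (590 nm) at 24 and 72 h. Growth is expressed relative to untreated cells and IC50 is fitted, in triplicate.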

HT-29 [2] = assay: Induction of necrosis in human HT-29 cells at 20 uM after 48 hrs by Hoechst 33258/propidium iodide staining based phase contrast microscopic analysis; format: functional
Summary of the method: (§2)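 Cells in 48-well plates treated with 0.5, 10, 20 or 40 µM for 24 and 48 h. Values are read at 48 h, 20 µM for test agents and 0.5 µM for controls. Staining is Hoechst 33258/propidium iodide double staining with fluorescence microscopy. Blue nuclei are viable or early-to-mid apoptotic, and pink nuclei are late apoptotic or necrotic. Apoptosis and necrosis are scored from chromatin condensation as % of cells. Cells are grown at 37 °C in 5% CO2 in RPMI, DMEM or McCoy's 5A with 10–15% heat-inactivated FCS.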

Proteus vulgaris = assay: Antimicrobial activity against Proteus vulgaris ATCC 33420 assessed as zone of inhibition at 30 uL for 24 hrs at 37 degC by disk diffusion test; format: functional, organism-based
Summary of the method: (§3)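 Compound (30 µL of a fresh 1000 µg/mL DMSO stock) goes into a 6 mm well cut in Mueller Hinton agar inoculated with 0.1 mL broth culture adjusted to 0.5 McFarland (about 1×10^8 cells/mL). Plates are incubated 24 h at 37 °C, then zone of inhibition diameter is measured in mm.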

Escherichia coli = assay: Antimicrobial activity against Escherichia coli ATCC 25922 assessed as zone of inhibition at 30 uL for 24 hrs at 37 degC by disk diffusion test; format: functional, organism-based; summary of the method: as §3
Bacillus thuringiensis [3] = assay: Antimicrobial activity against Bacillus thuringiensis for 24 hrs by microdillution method; format: functional
Summary of the method: (§4)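 Broth microdilution. Compound is dissolved in DMSO (2 mg/mL) and diluted in Mueller Hinton broth as two-fold serial dilutions from 256 to 0.125 µg/mL. Bacteria are pre-grown in nutrient broth at 30 °C, and the final inoculum is about 10^6 cfu/mL. Tests are incubated 37 °C for 24 h. MIC is the lowest concentration giving complete inhibition. Streptomycin is the positive control.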

[4] = Antiproliferative activity against human Saos2 cells after 24 and 72 hrs by MTT assay; format: functional, cell-based; conditions: SAOS-2; summary of the method: as §1
HeLa [5] = assay: Induction of necrosis in human HeLa cells at 20 uM after 48 hrs by Hoechst 33258/propidium iodide staining based phase contrast microscopic analysis; format: functional; summary of the method: as §2
Pseudomonas aeruginosa = assay: Antimicrobial activity against Pseudomonas aeruginosa ATCC 35032 assessed as zone of inhibition at 30 uL for 24 hrs at 37 degC by disk diffusion test; format: functional, organism-based; summary of the method: as §3
MCF7 [6] = assay: Induction of necrosis in human MCF7 cells at 20 uM after 48 hrs by Hoechst 33258/propidium iodide staining based phase contrast microscopic analysis; format: functional; summary of the method: as §2
Caco-2 [7] = assay: Induction of necrosis in human Caco2 cells at 20 uM after 48 hrs by Hoechst 33258/propidium iodide staining based phase contrast microscopic analysis; format: functional; summary of the method: as §2
Saccharomyces cerevisiae = assay: Antimicrobial activity against Saccharomyces cerevisiae ATCC 9763 assessed as zone of inhibition at 30 uL for 24 hrs at 30 degC by disk diffusion test; format: functional, organism-based
Summary of the method: (§5)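 Agar well diffusion on Mueller Hinton agar seeded with 0.1 mL broth culture (18–24 h), adjusted to 0.5 McFarland (about 1×10^8 bacteria or 1×10^6 yeast cells/mL). A 6 mm well is filled with 30 µL of compound from a fresh 1000 µg/mL DMSO stock. Plates are held at 30 °C for 24 h and inhibition zone diameter is read in mm.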

Bacillus subtilis [8] = assay: Antimicrobial activity against Bacillus subtilis ATCC 6633 assessed as zone of inhibition at 30 uL for 24 hrs at 30 degC by disk diffusion test; format: functional; summary of the method: as §5
Klebsiella pneumoniae = assay: Antimicrobial activity against Klebsiella pneumoniae ATCC 13882 assessed as zone of inhibition at 30 uL for 24 hrs at 37 degC by disk diffusion test; format: functional, organism-based; summary of the method: as §3
Enterococcus faecalis = assay: Antimicrobial activity against Enterococcus faecalis ATCC 29212 assessed as zone of inhibition at 30 uL for 24 hrs at 37 degC by disk diffusion test; format: functional, organism-based; summary of the method: as §3
HL-60 [9] = assay: Induction of necrosis in human HL60 cells at 20 uM after 48 hrs by Hoechst 33258/propidium iodide staining based phase contrast microscopic analysis; format: functional; summary of the method: as §2
[10] = system: Staphylococcus epidermidis; assay: Antimicrobial activity against Staphylococcus epidermidis ATCC 12228 assessed as zone of inhibition at 30 uL for 24 hrs at 37 degC by disk diffusion test; format: functional, organism-based; summary of the method: as §3
Bacillus thuringiensis [11] = assay: Antimicrobial activity against Bacillus thuringiensis assessed as zone of inhibition at 30 uL for 24 hrs at 30 degC by disk diffusion test; format: functional; summary of the method: as §5
Candida tropicalis = assay: Antimicrobial activity against Candida tropicalis assessed as zone of inhibition at 30 uL for 24 hrs at 30 degC by disk diffusion test; format: functional, organism-based; summary of the method: as §5
HT-29 [12] = assay: Induction of apoptosis in human HT-29 cells at 20 uM after 48 hrs by Hoechst 33258/propidium iodide staining based phase contrast microscopic analysis; format: functional; summary of the method: as §2
Bacillus cereus [13] = assay: Antimicrobial activity against Bacillus cereus ATCC 11778 for 24 hrs by microdillution method; format: functional; conditions: ATCC 11778, 24 h; summary of the method: as §4
HL-60 [14] = assay: Antiproliferative activity against human HL60 cells after 24 and 72 hrs by MTT assay; format: functional, cell-based; summary of the method: as §1
Caco-2 [15] = assay: Induction of apoptosis in human Caco2 cells at 20 uM after 48 hrs by Hoechst 33258/propidium iodide staining based phase contrast microscopic analysis; format: functional; summary of the method: as §2
HeLa [16] = assay: Antiproliferative activity against human HeLa cells after 24 and 72 hrs by MTT assay; format: functional, cell-based; summary of the method: as §1
MCF7 [17] = assay: Induction of apoptosis in human MCF7 cells at 20 uM after 48 hrs by Hoechst 33258/propidium iodide staining based phase contrast microscopic analysis; format: functional; summary of the method: as §2
Candida albicans = assay: Antimicrobial activity against Candida albicans ATCC 10231 assessed as zone of inhibition at 30 uL for 24 hrs at 30 degC by disk diffusion test; format: functional, organism-based; summary of the method: as §5
HL-60 [18] = assay: Induction of apoptosis in human HL60 cells at 20 uM after 48 hrs by Hoechst 33258/propidium iodide staining based phase contrast microscopic analysis; format: functional; summary of the method: as §2
Bacillus subtilis [19] = assay: Antimicrobial activity against Bacillus subtilis ATCC 6633 for 24 hrs by microdillution method; format: functional; conditions: ATCC 6633, 24 h; summary of the method: as §4
Staphylococcus aureus = assay: Antimicrobial activity against Staphylococcus aureus ATCC 25923 assessed as zone of inhibition at 30 uL for 24 hrs at 37 degC by disk diffusion test; format: functional, organism-based; summary of the method: as §3
Bacillus cereus [20] = assay: Antimicrobial activity against Bacillus cereus ATCC 11778 assessed as zone of inhibition at 30 uL for 24 hrs at 30 degC by disk diffusion test; format: functional; summary of the method: as §5
Micrococcus luteus = assay: Antimicrobial activity against Micrococcus luteus ATCC 9341 assessed as zone of inhibition at 30 uL for 24 hrs at 30 degC by disk diffusion test; format: functional, organism-based; summary of the method: as §5
Nakaseomyces glabratus = assay: Antimicrobial activity against Candida glabrata assessed as zone of inhibition at 30 uL for 24 hrs at 30 degC by disk diffusion test; format: functional, organism-based; summary of the method: as §5
SAOS-2 [21] = assay: Induction of apoptosis in human Saos2 cells at 20 uM after 48 hrs by Hoechst 33258/propidium iodide staining based phase contrast microscopic analysis; format: functional; summary of the method: as §2
MCF7 [22] = assay: Antiproliferative activity against human MCF7 cells after 24 and 72 hrs by MTT assay; format: functional, cell-based; summary of the method: as §1
SAOS-2 [23] = assay: Induction of necrosis in human Saos2 cells at 20 uM after 48 hrs by Hoechst 33258/propidium iodide staining based […] microscopic analysis; format: functional; summary of the method: as §2
HeLa [24] = assay: Induction of apoptosis in human HeLa cells at 20 uM after 48 hrs by Hoechst 33258/propidium iodide staining based phase contrast microscopic analysis; format: functional; summary of the method: as §2
Salmonella typhimurium = assay: Antimicrobial activity against Salmonella typhimurium ATCC 14028 assessed as zone of inhibition at 30 uL for 24 hrs at 37 degC by disk diffusion test; format: functional, organism-based; conditions: Salmonella enterica subsp. enterica serovar Typhimurium; summary of the method: as §3
Cyberlindnera jadinii = assay: Antimicrobial activity against Candida utilis ATCC 9950 assessed as zone of inhibition at 30 uL for 24 hrs at 30 degC by disk diffusion test; format: functional, organism-based; summary of the method: as §5
Caco-2 [25] = assay: Antiproliferative activity against human Caco2 cells after 24 and 72 hrs by MTT assay; format: functional, cell-based; summary of the method: as §1

CC(=O)O[C@H]1CC[C@]2(C)[C@H]3CC=C4[C@@H]5CC(C)(C)CC[C@]5(C(=O)O)CC[C@@]4(C)[C@]3(C)CC[C@H]2[C@]1(C)/C=N/NC(N)=S
IC50 (HT-29 [1]): 13.3 µM
Activity (HT-29 [2]): 26%
diameter of the inhibition zone (DIZ) (Proteus vulgaris): inactive
diameter of the inhibition zone (DIZ) (Escherichia coli): inactive
MIC (Bacillus thuringiensis [3]): 32 µg/mL (≈ 54.6 µM)
IC50 [4]: 10.1 µM
Activity (HeLa [5]): 65%
diameter of the inhibition zone (DIZ) (Pseudomonas aeruginosa): inactive
Activity (MCF7 [6]): 63%
Activity (Caco-2 [7]): 29%
diameter of the inhibition zone (DIZ) (Saccharomyces cerevisiae): inactive
diameter of the inhibition zone (DIZ) (Bacillus subtilis [8]): 14 mm
diameter of the inhibition zone (DIZ) (Klebsiella pneumoniae): inactive
diameter of the inhibition zone (DIZ) (Enterococcus faecalis): inactive
Activity (HL-60 [9]): 67%
diameter of the inhibition zone (DIZ) [10]: inactive
diameter of the inhibition zone (DIZ) (Bacillus thuringiensis [11]): 14 mm
diameter of the inhibition zone (DIZ) (Candida tropicalis): inactive
Activity (HT-29 [12]): 3%
MIC (Bacillus cereus [13]): 32 µg/mL (≈ 54.6 µM)
IC50 (HL-60 [14]): 12.8 µM
Activity (Caco-2 [15]): 3%
IC50 (HeLa [16]): 110 µM
Activity (MCF7 [17]): 6%
diameter of the inhibition zone (DIZ) (Candida albicans): inactive
Activity (HL-60 [18]): 2%
MIC (Bacillus subtilis [19]): 32 µg/mL (≈ 54.6 µM)
diameter of the inhibition zone (DIZ) (Staphylococcus aureus): inactive
diameter of the inhibition zone (DIZ) (Bacillus cereus [20]): 14 mm
diameter of the inhibition zone (DIZ) (Micrococcus luteus): inactive
diameter of the inhibition zone (DIZ) (Nakaseomyces glabratus): inactive
Activity (SAOS-2 [21]): 2%
IC50 (MCF7 [22]): 7.5 µM
Activity (SAOS-2 [23]): 61%
Activity (HeLa [24]): 2%
diameter of the inhibition zone (DIZ) (Salmonella typhimurium): inactive
diameter of the inhibition zone (DIZ) (Cyberlindnera jadinii): inactive
IC50 (Caco-2 [25]): 30.4 µM

CC1(C)CC[C@]2(C(=O)O)CC[C@]3(C)C(=CC[C@@H]4[C@@]5(C)CC[C@H](O)[C@@](C)(/C=N/O)[C@@H]5CC[C@]43C)[C@@H]2C1
IC50 (HT-29 [1]): 10.9 µM
Activity (HT-29 [2]): 0.7%
diameter of the inhibition zone (DIZ) (Proteus vulgaris): inactive
diameter of the inhibition zone (DIZ) (Escherichia coli): inactive
MIC (Bacillus thuringiensis [3]): 128 µg/mL (≈ 264 µM)
IC50 [4]: 7.93 µM
Activity (HeLa [5]): 3%
diameter of the inhibition zone (DIZ) (Pseudomonas aeruginosa): inactive
Activity (MCF7 [6]): 4%
Activity (Caco-2 [7]): 3%
diameter of the inhibition zone (DIZ) (Saccharomyces cerevisiae): inactive
diameter of the inhibition zone (DIZ) (Bacillus subtilis [8]): 11 mm
diameter of the inhibition zone (DIZ) (Klebsiella pneumoniae): inactive
diameter of the inhibition zone (DIZ) (Enterococcus faecalis): inactive
Activity (HL-60 [9]): 3%
diameter of the inhibition zone (DIZ) [10]: inactive
diameter of the inhibition zone (DIZ) (Bacillus thuringiensis [11]): 10 mm
diameter of the inhibition zone (DIZ) (Candida tropicalis): inactive
Activity (HT-29 [12]): 27%
MIC (Bacillus cereus [13]): 128 µg/mL (≈ 264 µM)
IC50 (HL-60 [14]): 3.9 µM
Activity (Caco-2 [15]): 23%
IC50 (HeLa [16]): 8.71 µM
Activity (MCF7 [17]): 26%
diameter of the inhibition zone (DIZ) (Candida albicans): inactive
Activity (HL-60 [18]): 30%
MIC (Bacillus subtilis [19]): 64 µg/mL (≈ 132 µM)
diameter of the inhibition zone (DIZ) (Staphylococcus aureus): inactive
diameter of the inhibition zone (DIZ) (Bacillus cereus [20]): 9 mm
diameter of the inhibition zone (DIZ) (Micrococcus luteus): inactive
diameter of the inhibition zone (DIZ) (Nakaseomyces glabratus): inactive
Activity (SAOS-2 [21]): 27%
IC50 (MCF7 [22]): 7.5 µM
Activity (SAOS-2 [23]): 3%
Activity (HeLa [24]): 26%
diameter of the inhibition zone (DIZ) (Salmonella typhimurium): inactive
diameter of the inhibition zone (DIZ) (Cyberlindnera jadinii): inactive
IC50 (Caco-2 [25]): 28.1 µM
